This is an account of results in ChEMBL document CHEMBL3120066, “Discovery of a novel class of potent HCV NS4B inhibitors: SAR studies on piperazinone derivatives” (J Med Chem, 2014).

As a reminder, the half-life is the time in which the quantity being followed falls by half. As a reminder, the EC90 is the point of the concentration-response curve where the effect stands at 90%. The EC50 is the concentration giving half of the maximal effect.

SMILES strings stand for the structures. Where only a bound is given, the exact number is not on record here.

System in one data set: not listed separately
As to the kind of experiment: Half life in human liver microsomes. It counts as ADME.
Conditions: not given
In general terms: Liver microsomes are a subcellular fraction often used to study metabolism.
Turning to `CC(C)C[C@H]1C(=O)N[C@@H](c2ccccc2)CN1C(=O)c1cc(-c2ccc(F)cc2)on1`, the half-life is 54 min.

As for `CC(C)C[C@H]1C(=O)N[C@@H](C2CCCC2)CN1C(=O)c1cc(-c2ccc(F)cc2)on1`, the half-life was determined as 29 min.

Another data set deals with Hepatitis C virus. Description: Antiviral activity against HCV1b infected in clone A and ET-lunet cells assessed as inhibition of viral replication after 4 days by RT-PCR analysis. It counts as functional, organism-based, Hepacivirus hominis. Conditions: genotype 1b, 96 h. Put shortly: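 Run in HCV genotype 1a and 1b replicon cells; each reported value is the mean of n = 2 independent determinations.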
As to `CC(C)C[C@H]1CN(C(=O)c2cc(-c3ccccc3)[nH]n2)[C@@H](CC(C)C)C(=O)N1`, the EC90 is greater than 10000 nM.

`CC(C)C[C@H]1C(=O)N[C@@H](c2cc[nH]c2)CN1C(=O)c1cc(-c2ccc(F)cc2)on1`: the EC90 stood at 63 nM.

With `CCc1cc2c(cc1F)c(C#N)c(-c1ccc(S(=O)(=O)N[C@@H](C)C(F)(F)F)cn1)n2-c1ncccn1`, the 50% effective concentration (EC50) turned out to be 1.7 nM.

As to `CC(C)C[C@H]1CN(C(=O)/C=C/c2ccc(C(F)(F)F)cc2)[C@@H](CC(C)C)C(=O)N1`, the EC90 came out at 8100 nM.

Consider `CC(C)C[C@H]1C(=O)N[C@@H](c2ccccc2)CN1C(=O)c1cc(-c2ccc(F)cc2)on1`, for which the EC90 is 60 nM.

For the compound `CC(C)C[C@@H]1CN(C(=O)[C@@H]2C[C@H]2c2ccccc2)[C@@H](CC(C)C)C(=O)N1`, the EC90 was greater than 10000 nM.

Turning to `CC(C)C[C@H]1CN(C(=O)[C@@H]2C[C@H]2c2ccccc2)[C@@H](CC(C)C)CN1`, the EC90 is greater than 10000 nM.

Turning to `Cc1ccc([C@H]2CN(C(=O)c3cc(-c4ccc(F)cc4)on3)[C@@H](CC(C)C)C(=O)N2)cc1`, the EC90 was found to be 760 nM.

As to `CC(C)C[C@H]1C(=O)N[C@@H](CC(C(F)(F)F)C(F)(F)F)CN1C(=O)c1cc(-c2ccc(F)cc2)on1`, the EC90 worked out at 7250 nM.

On to `CC(C)C[C@H]1CN(C(=O)c2csc(-c3ccccc3)n2)[C@@H](CC(C)C)C(=O)N1`, for which the EC90 was greater than 7900 nM.

In the case of `CC(C)C[C@H]1C(=O)N[C@@H](C2CC2)CN1C(=O)c1cc(-c2ccc(F)cc2)on1`, the EC90 worked out at 1100 nM.

Take `CC(C)C[C@H]1CN(C(=O)c2cc(-c3ccc(N(C)C)cc3)on2)[C@@H](CC(C)C)C(=O)N1`: the EC90 was greater than 10000 nM.

As for `CC(C)C[C@H]1CN(C(=O)/C=C/c2ccc(Cl)cc2)[C@@H](CC(C)C)C(=O)N1`, the EC90 was determined as 1600 nM.

On to `CC(C)C[C@H]1C(=O)N[C@@H](CC(C)(C)C)CN1C(=O)c1cc(-c2ccc(F)cc2)on1`, for which the EC90 came out at 2000 nM.

As for `CC(C)C[C@H]1CN(C(=O)/C=C/c2ccc(F)cc2F)[C@@H](CC(C)C)C(=O)N1`, the EC90 came to 1500 nM.

For the compound `CC[C@H]1CN(C(=O)c2cc(-c3ccc(F)cc3)on2)[C@@H](CC(C)C)C(=O)N1`, the EC90 came out at 710 nM.

For `CC(C)C[C@H]1C(=O)N[C@@H](CO)CN1C(=O)c1cc(-c2ccc(F)cc2)on1`, the EC90 was greater than 10000 nM.

In the case of `CC(C)C[C@H]1CN(C(=O)/C=C\c2ccccc2)[C@@H](CC(C)C)C(=O)N1`, the EC90 was greater than 10000 nM.

`CC(C)C[C@H]1C(=O)N[C@@H](C2CCC2)CN1C(=O)c1cc(-c2ccc(F)cc2)on1`: the EC90 came to 690 nM.

On to `CC(C)C[C@H]1C(=O)N[C@@H](C2CCCCC2)CN1C(=O)c1cc(-c2ccc(F)cc2)on1`, for which the EC90 is 190 nM.

Consider `CC(C)C[C@H]1C(=O)N[C@@H](C2CCCC2)CN1C(=O)c1cc(-c2ccc(F)cc2)on1`, for which the EC90 worked out at 90 nM.

As to `CC(C)C[C@H]1C(=O)N[C@@H](c2ccccc2F)CN1C(=O)c1cc(-c2ccc(F)cc2)on1`, the EC90 was 100 nM.

Turning to `CC(C)C[C@H]1C(=O)N[C@@H](c2ccsc2Cl)CN1C(=O)c1cc(-c2ccc(F)cc2)on1`, the EC90 came out at 4 nM.

For `CC(C)C[C@H]1C(=O)N[C@@H](c2nccs2)CN1C(=O)c1cc(-c2ccc(F)cc2)on1`, the EC90 was greater than 10000 nM.

Regarding `CC(C)C[C@H]1CN(C(=O)c2cc(-c3ccc([N+](=O)[O-])cc3)on2)[C@@H](CC(C)C)C(=O)N1`, the EC90 worked out at 2600 nM.

For the compound `CC(C)C[C@H]1CN(C(=O)/C=C/c2ccc(Br)cc2)[C@@H](CC(C)C)C(=O)N1`, the EC90 came to 7800 nM.

In the case of `CC(C)C[C@H]1C(=O)N[C@@H](CC2CC2)CN1C(=O)c1cc(-c2ccc(F)cc2)on1`, the EC90 was 450 nM.

Regarding `CC(C)C[C@H]1CN(C(=O)c2cc(-c3ccc(Br)cc3)on2)[C@@H](CC(C)C)C(=O)N1`, the EC90 was 470 nM.

On to `CC(C)C[C@H]1CN(C(=O)/C=C/c2ccc(F)cc2)[C@@H](CC(C)C)C(=O)N1`, for which the EC90 came to 1500 nM.

Turning to `CC(C)C[C@H]1CN(C(=O)c2cc(-c3ccc(F)cc3)on2)[C@@H](CC(C)C)C(=O)N1`, the EC90 worked out at 130 nM.

For the compound `COC(=O)c1ccc(/C=C/C(=O)N2C[C@H](CC(C)C)NC(=O)[C@@H]2CC(C)C)cc1`, the EC90 is greater than 10000 nM.

Take `CC(C)C[C@H]1C(=O)N[C@@H](C2CCSCC2)CN1C(=O)c1cc(-c2ccc(F)cc2)on1`: the 90% effect concentration (EC90) came out at 870 nM.

In the case of `CC[C@H]1C(=O)N[C@@H](CC(C)C)CN1C(=O)[C@@H]1C[C@H]1c1ccccc1`, the EC90 is greater than 10000 nM.

Turning to `CCCC[C@H]1CN(C(=O)c2cc(-c3ccc(F)cc3)on2)[C@@H](CC(C)C)C(=O)N1`, the EC90 came out at 530 nM.

As to `Cc1ccc([C@H]2CN(C(=O)c3cc(-c4ccc(F)cc4)on3)[C@@H](CC(C)C)C(=O)N2)s1`, the EC90 stood at 180 nM.

Take `CC(C)C[C@H]1CN(C(=O)/C=C/c2ccc(N(C)C)cc2)[C@@H](CC(C)C)C(=O)N1`: the EC90 is greater than 10000 nM.

Turning to `CC(C)C[C@H]1CN(C(=O)c2cc(-c3ccc(C#N)cc3)on2)[C@@H](CC(C)C)C(=O)N1`, the EC90 is 1530 nM.

Turning to `CC(C)C[C@H]1C(=O)N[C@@H](c2ccc(C(F)(F)F)cc2)CN1C(=O)c1cc(-c2ccc(F)cc2)on1`, the EC90 worked out at 2750 nM.

`CC(C)C[C@H]1CN(C(=O)[C@@H]2C[C@H]2c2ccccc2)[C@@H](CC(C)C)C(=O)N1C`: the EC90 amounted to 8800 nM.

On to `CC(C)C[C@H]1CN(C(=O)[C@@H]2C[C@H]2c2ccccc2)[C@H](CC(C)C)C(=O)N1`, for which the EC90 was greater than 10000 nM.

As for `CC(C)C[C@H]1CN(C(=O)c2cc(-c3ccccc3)on2)[C@@H](CC(C)C)C(=O)N1`, the EC90 came out at 1100 nM.

Turning to `CC(C)C[C@H]1CN(C(=O)c2c[nH]c(-c3ccccc3)n2)[C@@H](CC(C)C)C(=O)N1`, the EC90 was greater than 10000 nM.

On to `CC[C@@H](C)[C@H]1CN(C(=O)c2cc(-c3ccc(F)cc3)on2)[C@@H](CC(C)C)C(=O)N1`, for which the EC90 was greater than 10000 nM.

`CC(C)C[C@H]1CN(C(=O)c2coc(-c3ccccc3)n2)[C@@H](CC(C)C)C(=O)N1`: the EC90 was greater than 10000 nM.

For `CC(C)C[C@H]1CN(C(=O)c2ccc(-c3ccccc3)o2)[C@@H](CC(C)C)C(=O)N1`, the EC90 was greater than 5800 nM.

Take `CC(C)C[C@H]1CN(C(=O)c2cc(-c3ccc(F)cc3F)on2)[C@@H](CC(C)C)C(=O)N1`: the EC90 worked out at 680 nM.

Consider `CC(C)C[C@H]1CN(C(=O)C#Cc2ccccc2)[C@@H](CC(C)C)C(=O)N1`, for which the EC90 worked out at 3200 nM.

In the case of `CC(C)C[C@H]1C(=O)N[C@@H](c2ccsc2)CN1C(=O)c1cc(-c2ccc(F)cc2)on1`, the 90% effect concentration (EC90) was 26 nM.

Consider `CC(C)C[C@H]1CN(C(=O)C2CC2)[C@@H](CC(C)C)C(=O)N1`, for which the EC90 was greater than 10000 nM.

For the compound `CC(C)C[C@H]1C(=O)N[C@@H](C2CCOCC2)CN1C(=O)c1cc(-c2ccc(F)cc2)on1`, the EC90 stood at 470 nM.

For `CC(C)C[C@H]1C(=O)N[C@@H](c2ncco2)CN1C(=O)c1cc(-c2ccc(F)cc2)on1`, the EC90 was greater than 10000 nM.

In the case of `COc1ccc(-c2cc(C(=O)N3C[C@H](CC(C)C)NC(=O)[C@@H]3CC(C)C)no2)cc1`, the EC90 was 1350 nM.

As to `CC(C)C[C@H]1CN(C(=O)/C=C/c2ccc(F)c(F)c2)[C@@H](CC(C)C)C(=O)N1`, the EC90 was 1500 nM.

Turning to `CC(C)C[C@H]1C(=O)N[C@@H](C(C)C)CN1C(=O)c1cc(-c2ccc(F)cc2)on1`, the EC90 was 170 nM.

For `CC(C)C[C@H]1CN(C(=O)/C=C/c2ccc([N+](=O)[O-])cc2)[C@@H](CC(C)C)C(=O)N1`, the EC90 is greater than 10000 nM.

In the case of `CC(C)C[C@H]1CN(C(=O)c2cc(-c3ccc(F)c(F)c3)on2)[C@@H](CC(C)C)C(=O)N1`, the EC90 turned out to be 650 nM.

On to `CC(C)C[C@H]1CN(C(=O)/C=C/c2ccccc2)[C@@H](CC(C)C)C(=O)N1`, for which the EC90 was 2300 nM.

For `CC(C)C[C@H]1C(=O)N[C@@H](c2ccc[nH]2)CN1C(=O)c1cc(-c2ccc(F)cc2)on1`, the EC90 was found to be 680 nM.

On to `Cc1ccsc1[C@H]1CN(C(=O)c2cc(-c3ccc(F)cc3)on2)[C@@H](CC(C)C)C(=O)N1`, for which the EC90 was 680 nM.

`CC[C@H](C)[C@H]1CN(C(=O)[C@@H]2C[C@H]2c2ccccc2)[C@@H](CC(C)C)C(=O)N1`: the EC90 is greater than 10000 nM.

Turning to `Cc1ccc(-c2cc(C(=O)N3C[C@H](CC(C)C)NC(=O)[C@@H]3CC(C)C)no2)cc1`, the EC90 was 1540 nM.

Take `CC(C)C[C@H]1CN(C(=O)/C=C/c2ccccc2Cl)[C@@H](CC(C)C)C(=O)N1`: the EC90 came out at 9700 nM.

As to `CSCC[C@H]1CN(C(=O)c2cc(-c3ccc(F)cc3)on2)[C@@H](CC(C)C)C(=O)N1`, the EC90 turned out to be 390 nM.

As for `CCC[C@H]1CN(C(=O)c2cc(-c3ccc(F)cc3)on2)[C@@H](CC(C)C)C(=O)N1`, the EC90 came to 100 nM.

Turning to `CSC[C@H]1CN(C(=O)c2cc(-c3ccc(F)cc3)on2)[C@@H](CC(C)C)C(=O)N1`, the EC90 was 240 nM.

With `CC(C)C[C@H]1CN(C(=O)c2cc(-c3ccc(Cl)cc3)on2)[C@@H](CC(C)C)C(=O)N1`, the EC90 amounted to 290 nM.

Take `CC(C)C[C@H]1CN(C(=O)c2cccc(-c3ccccc3)c2)[C@@H](CC(C)C)C(=O)N1`: the EC90 is greater than 10000 nM.

For `CC(C)C[C@H]1C(=O)N[C@@H](CN(C)C)CN1C(=O)c1cc(-c2ccc(F)cc2)on1`, the EC90 came out at 2740 nM.

For the compound `CCC[C@H]1CN(C(=O)[C@@H]2C[C@H]2c2ccccc2)[C@@H](CC(C)C)C(=O)N1`, the EC90 turned out to be 900 nM.

`CC(C)C[C@H]1CN(C(=O)c2noc(-c3ccccc3)n2)[C@@H](CC(C)C)C(=O)N1`: the EC90 was 1400 nM.

Consider `CC(C)C[C@H]1C(=O)N[C@@H](C(C)(C)C)CN1C(=O)c1cc(-c2ccc(F)cc2)on1`, for which the EC90 stood at 1800 nM.

`CC(C)C[C@H]1CN(C/C=C/c2ccccc2)[C@@H](CC(C)C)C(=O)N1`: the EC90 worked out at 3300 nM.

Regarding `CC(C)C[C@H]1CN(C(=O)c2cn(-c3ccccc3)cn2)[C@@H](CC(C)C)C(=O)N1`, the EC90 is greater than 10000 nM.

On to `CC(C)C[C@H]1CN(C(=O)/C=C/c2ccc(S(C)(=O)=O)cc2)[C@@H](CC(C)C)C(=O)N1`, for which the EC90 is greater than 10000 nM.

Turning to `COC[C@H]1CN(C(=O)c2cc(-c3ccc(F)cc3)on2)[C@@H](CC(C)C)C(=O)N1`, the EC90 is greater than 10000 nM.

On to `Cc1ccc(/C=C/C(=O)N2C[C@H](CC(C)C)NC(=O)[C@@H]2CC(C)C)cc1`, for which the EC90 came to 5300 nM.
